Measured values published in ChEMBL document CHEMBL4020794, “Inhibition of phosphatidylinositol-3-kinase by the furanosesquiterpenoid hibiscone C” (Bioorg Med Chem Lett, 2017).
Calls of active or inactive are those of the source. No cut-off for these calls is given here.

What was measured:
Mus musculus [1] = species: Mus musculus; experiment: Inhibition of PI3K in C57BL/6 mouse IL2 starved T cells assessed as decrease in IL-2 restimulated Akt phosphorylation at 100 uM preincubated for 30 mins followed by recombinant human IL-2 addition measured after 1 to 3 hrs by Western blot analysis
How it was run: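 Activated T cells deprived of IL-2 overnight, pretreated 30 min with 100 µM compound or DMSO vehicle, then stimulated with 1000 U/mL recombinant human IL-2 for the indicated times. Phospho-Akt detected by Western blot, actin as loading control. Three independent experiments.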

Mus musculus [2] = species: Mus musculus; experiment: Competitive inhibition of PI3K in C57BL/6 mouse T cells assessed as decrease in Akt phosphorylation at 100 uM after 1 to 3 hrs by Western blot analysis; type: cell-based
How it was run: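 Growing activated T cells, not starved of IL-2, exposed to 100 µM compound or DMSO vehicle for the indicated times. Phospho-Akt detected by Western blot, actin as loading control. Three independent experiments.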

Mus musculus [3] = species: Mus musculus; experiment: Inhibition of PI3K in C57BL/6 mouse T cells assessed as decrease in Akt phosphorylation at <10 uM after 1 hr by Western blot analysis; type: cell-based
T-cell [4] = experiment: Cytotoxicity against C57BL/6 mouse T cells assessed as reduction in cell viability at 100 uM after 24 hrs by trypan blue assay; type: functional, cell-based
How it was run: (§1)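 Activated T cells in growth (not IL-2 starved) culture, duplicate samples, given DMSO vehicle or compound at the indicated doses. Followed over 24 h. At set time points, cells counted for proliferation and viability scored by trypan blue exclusion.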

T-cell [5] = experiment: Antiproliferative activity against C57BL/6 mouse T cells at […] after 18 hrs by trypan blue assay; type: functional, cell-based; how it was run: as §1

`CC(C)[C@@H]1CC(=O)c2coc3c2[C@H]1C[C@@H](C)C3=O` was tested, and the inhibition (Mus musculus [1]) was “Active”, the inhibition (Mus musculus [2]) was “Active” and the inhibition (Mus musculus [3]) was “inactive”. For the same molecule, the Activity (T-cell [4]) was “Active” and the Activity (T-cell [5]) was “Active”.
